Data set [1] deals with T1, Mitogen-activated protein kinase kinase kinase kinase 2 (Homo sapiens, UniProt Q12851).
T1 sequence (Q12851 whole entry): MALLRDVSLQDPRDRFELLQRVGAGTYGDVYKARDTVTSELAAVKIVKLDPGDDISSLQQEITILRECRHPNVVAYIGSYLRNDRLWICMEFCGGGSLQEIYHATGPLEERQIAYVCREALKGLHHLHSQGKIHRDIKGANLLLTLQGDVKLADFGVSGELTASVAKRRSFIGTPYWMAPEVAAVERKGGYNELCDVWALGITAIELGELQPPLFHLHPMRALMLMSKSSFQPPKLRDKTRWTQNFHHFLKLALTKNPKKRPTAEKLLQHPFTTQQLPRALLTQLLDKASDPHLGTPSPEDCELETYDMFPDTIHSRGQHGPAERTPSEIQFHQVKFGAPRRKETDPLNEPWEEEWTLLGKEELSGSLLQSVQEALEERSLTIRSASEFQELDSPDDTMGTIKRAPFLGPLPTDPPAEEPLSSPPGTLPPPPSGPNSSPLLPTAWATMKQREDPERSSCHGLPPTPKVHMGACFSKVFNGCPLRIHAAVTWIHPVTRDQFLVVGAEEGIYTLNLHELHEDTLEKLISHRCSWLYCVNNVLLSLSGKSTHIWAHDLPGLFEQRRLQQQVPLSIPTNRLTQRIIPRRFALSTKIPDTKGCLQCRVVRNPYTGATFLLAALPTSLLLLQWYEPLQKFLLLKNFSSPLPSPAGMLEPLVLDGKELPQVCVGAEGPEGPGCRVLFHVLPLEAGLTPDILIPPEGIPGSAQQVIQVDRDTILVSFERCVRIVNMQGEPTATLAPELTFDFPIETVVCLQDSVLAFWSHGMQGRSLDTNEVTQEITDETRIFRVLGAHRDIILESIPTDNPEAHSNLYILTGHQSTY
In words: Inhibition of GCK (unknown origin) by radiometric biochemical kinase assay.

In data set [2] the test system is OCI-AML-3. In words: Growth inhibition of ACK1/GCK knockdown human OCI-AML3 cells harboring NRAS-Q61L mutant at 0.5 uM after 72 hrs by celltiter-glo assay. The format is functional, cell-based. In general terms: ATP-based viability assays read luminescence as a measure of living cells.
The species entered for another data set is Mus musculus. In words: Inhibition of ACK1/GCK in mouse BA/F3 cells assessed as reduction in NRAS-G12D mutant-mediated cell proliferation after 72 hrs by celltiter-glo assay. The format is cell-based.
Data set [3] can be described thus: Growth inhibition of parental human U937 cells after 72 hrs by celltiter-glo assay. Type of data set: cell-based, U-937.
Data set [4] deals with OCI-AML-3. Briefly: Growth inhibition of human OCI-AML3 cells harboring NRAS-Q61L mutant after 72 hrs by celltiter-glo assay. The format is functional. The following applies: OCI-AML-3, 72 h.
The target of a further data set is Activated CDC42 kinase 1 (Homo sapiens, UniProt Q07912). In words: Inhibition of ACK1 (unknown origin) by radiometric biochemical kinase assay.
Sequence of Activated CDC42 kinase 1 (Q07912 whole entry): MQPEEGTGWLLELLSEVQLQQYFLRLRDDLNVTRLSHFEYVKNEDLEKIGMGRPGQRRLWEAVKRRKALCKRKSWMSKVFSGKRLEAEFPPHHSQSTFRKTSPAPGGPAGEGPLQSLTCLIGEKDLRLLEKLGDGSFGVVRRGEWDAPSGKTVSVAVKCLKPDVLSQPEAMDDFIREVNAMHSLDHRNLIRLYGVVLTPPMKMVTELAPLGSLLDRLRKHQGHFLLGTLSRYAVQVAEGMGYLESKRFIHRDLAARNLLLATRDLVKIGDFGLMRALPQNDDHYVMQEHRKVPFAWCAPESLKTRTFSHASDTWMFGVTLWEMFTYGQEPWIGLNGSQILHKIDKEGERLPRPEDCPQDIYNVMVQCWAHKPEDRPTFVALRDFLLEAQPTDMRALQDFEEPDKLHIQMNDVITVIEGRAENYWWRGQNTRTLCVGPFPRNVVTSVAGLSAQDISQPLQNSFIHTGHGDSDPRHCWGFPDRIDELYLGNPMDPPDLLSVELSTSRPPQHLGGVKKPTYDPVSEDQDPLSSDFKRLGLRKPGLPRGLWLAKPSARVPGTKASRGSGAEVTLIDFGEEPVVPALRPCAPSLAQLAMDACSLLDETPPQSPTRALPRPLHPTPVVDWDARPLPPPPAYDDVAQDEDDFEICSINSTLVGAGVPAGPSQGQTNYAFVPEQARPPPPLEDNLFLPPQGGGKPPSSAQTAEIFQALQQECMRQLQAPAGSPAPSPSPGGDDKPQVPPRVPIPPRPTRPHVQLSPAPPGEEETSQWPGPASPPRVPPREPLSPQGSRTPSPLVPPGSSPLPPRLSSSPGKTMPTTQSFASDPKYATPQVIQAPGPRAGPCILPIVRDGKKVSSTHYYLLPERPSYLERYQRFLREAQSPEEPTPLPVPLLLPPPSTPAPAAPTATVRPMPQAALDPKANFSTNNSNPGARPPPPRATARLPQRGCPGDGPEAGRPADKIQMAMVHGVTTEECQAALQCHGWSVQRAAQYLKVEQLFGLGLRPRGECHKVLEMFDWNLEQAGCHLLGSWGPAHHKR
A short description of data set [5]: Growth inhibition of parental mouse BA/F3 cells after 72 hrs by celltiter-glo assay. The format is cell-based, BaF3.
In data set [6] the test system is OCI-AML-3. In words: Growth inhibition of ACK1/GCK knockdown human OCI-AML3 cells harboring NRAS-Q61L mutant at 0.2 uM after 72 hrs by celltiter-glo assay. The format is functional, cell-based.
Data set [7] can be described thus: Selectivity index, ratio of GI50 for parental human U937 cells to GI50 for human OCI-AML3 cells harboring NRAS-Q61L mutant. In outline:
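Human AML lines OCI-AML3 (NRAS mutant) and U937 (NRAS wild-type) were exposed to inhibitors for 72 h. GI50 is the concentration giving half-maximal growth inhibition, averaged with SD (n = 3, duplicate). The index is the U937 GI50 divided by the OCI-AML3 GI50.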

The subject of data set [8] is OCI-AML-3. In words: Antileukemic activity against human OCI-AML3 cells harboring NRAS-Q61L mutant xenografted in immunodeficient mouse assessed as tumor volume at 8 mg/kg/day, po qd administered on day 21 post implantation measured on […] (reference value: 100%). Type of data set: functional. In general terms: Xenograft models place foreign cells or tissue in a host animal.

The subject of data set [9] is BaF3. In words: Antileukemic activity against mouse BA/F3 cells harboring NRAS-G12D mutant allografted in immunodeficient mouse assessed as median survival time at 8 mg/kg/day, po qd administered on day 6 post implantation (reference value: 23 days). Type of data set: functional.
A short description of data set [10]: Metabolic stability in rat liver microsomes assessed as compound remaining at 1 uM after 30 mins. The format is ADME, microsome. To be noted: read-out: Stability. For orientation: Liver microsomes are a subcellular fraction often used to study metabolism.
Data set [11] is described as follows: Metabolic stability in human liver microsomes assessed as compound remaining at 1 uM after 30 mins. Type of data set: ADME, microsome. To be noted: read-out: Stability.
In data set [12] the test system is BaF3. Briefly: Antileukemic activity against mouse BA/F3 cells harboring NRAS-G12D mutant/luciferase allografted in immunodeficient mouse at 8 mg/kg/day, po qd administered on day 6 post implantation measured on day 20 post implantation by bioluminescence imaging method. Type of data set: functional, organism-based. In outline:
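Immunodeficient mice injected via tail vein with Ba/F3-NRAS-G12D/Luc cells, dosed orally once daily (8 or 15 mg/kg/day) or vehicle for 3 weeks, n=4 per cohort; bioluminescence imaged every two days after luciferin 150 mg/kg, quantified by bio-photonic analysis.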

A short description of data set [13]: Metabolic stability in dog liver microsomes assessed as compound remaining at 1 uM after 30 mins. Type of data set: ADME, Canis lupus familiaris, microsome. The following applies: read-out: Stability.
Data set [14] deals with BaF3. In words: Induction of apoptosis in mouse BA/F3 cells expressing NRAS-G12D mutant assessed as increase in cleaved caspase-3 levels at 1 uM after 24 hrs by Western blot analysis. Type of data set: functional, cell-based. In outline:
(§1)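 Cells treated 24 h with indicated concentrations (1 µM; 5 µM also used in Ba/F3-NRAS-G12D); cleaved PARP, cleaved caspase 3, bcl-2 and MCL1 detected by western blot with actin as loading control.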

Data set [15] in a line: Metabolic stability in mouse liver microsomes assessed as compound remaining at 1 uM after 30 mins. To be noted: read-out: Stability. Type of data set: ADME, microsome.
For data set [16], the system named is OCI-AML-3. Briefly: Inhibition of anchorage-independent cell growth in human OCI-AML3 cells harboring NRAS Q61L mutant assessed as reduction in colony number at 0.1 to 1 uM after 14 days by iodonitrotetrazolium chloride staining-based soft agar assay. Type of data set: functional. The gist of the method: (§2)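 OCI-AML3 cells embedded in 0.7% low-melting agar, incubated 2 weeks with compound at 0.1 or 1 µM; colony number and colony size per well measured by automated image analysis; n = 3 per condition, SD, one-way ANOVA.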

The target of a further data set is CYP2C9 (Homo sapiens, UniProt P11712). Briefly: Inhibition of CYP2C9 (unknown origin) assessed as activity remaining at 10 uM relative to control. Type of data set: ADME. To be noted: read-out: Activity.
Sequence of CYP2C9 (P11712 whole entry): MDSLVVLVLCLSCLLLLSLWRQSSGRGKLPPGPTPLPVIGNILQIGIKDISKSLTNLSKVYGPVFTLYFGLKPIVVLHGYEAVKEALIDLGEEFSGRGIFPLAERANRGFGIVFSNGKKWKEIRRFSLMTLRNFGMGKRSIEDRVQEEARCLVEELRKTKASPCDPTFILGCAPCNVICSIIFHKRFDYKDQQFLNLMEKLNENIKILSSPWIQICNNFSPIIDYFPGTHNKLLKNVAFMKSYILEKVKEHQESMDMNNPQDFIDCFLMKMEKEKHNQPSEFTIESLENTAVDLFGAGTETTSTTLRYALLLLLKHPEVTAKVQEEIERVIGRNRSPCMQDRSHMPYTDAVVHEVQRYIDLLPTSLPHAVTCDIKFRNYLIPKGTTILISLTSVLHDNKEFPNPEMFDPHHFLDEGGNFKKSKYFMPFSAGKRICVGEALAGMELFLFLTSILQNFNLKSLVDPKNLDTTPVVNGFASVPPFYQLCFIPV
For data set [17], the system named is OCI-AML-3. Briefly: Inhibition of anchorage-independent cell growth in human OCI-AML3 cells harboring NRAS Q61L mutant assessed as reduction in colony size at 0.1 to 1 uM after 14 days by iodonitrotetrazolium chloride staining-based soft agar assay. The format is functional. In outline: as §2
In data set [18] the test system is BaF3. In words: Induction of apoptosis in mouse BA/F3 cells expressing NRAS-G12D mutant assessed as decrease in MCL1 levels at 1 uM after 24 hrs by Western blot analysis. Type of data set: functional, cell-based. The gist of the method:
as §1

The next data set has as its target T2, CYP1A2 (Homo sapiens, UniProt P05177).
T2 sequence (P05177 whole entry): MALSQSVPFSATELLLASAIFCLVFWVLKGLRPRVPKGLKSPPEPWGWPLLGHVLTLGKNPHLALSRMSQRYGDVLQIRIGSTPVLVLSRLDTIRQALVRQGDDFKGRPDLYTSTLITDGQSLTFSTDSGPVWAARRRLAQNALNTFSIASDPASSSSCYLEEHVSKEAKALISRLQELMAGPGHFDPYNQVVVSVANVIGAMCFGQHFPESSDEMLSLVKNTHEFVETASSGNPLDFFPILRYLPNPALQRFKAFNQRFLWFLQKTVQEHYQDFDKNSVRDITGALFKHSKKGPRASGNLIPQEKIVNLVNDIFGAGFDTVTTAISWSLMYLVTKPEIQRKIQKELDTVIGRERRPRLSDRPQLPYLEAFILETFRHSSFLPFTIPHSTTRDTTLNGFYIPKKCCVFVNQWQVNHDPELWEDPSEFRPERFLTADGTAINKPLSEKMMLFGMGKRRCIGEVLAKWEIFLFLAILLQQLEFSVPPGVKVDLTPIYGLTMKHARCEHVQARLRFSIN
Briefly: Inhibition of CYP1A2 (unknown origin) assessed as activity remaining at 10 uM relative to control. Type of data set: ADME. The following applies: read-out: Activity.

The test system of data set [19] is BaF3. In words: Induction of apoptosis in mouse BA/F3 cells expressing NRAS-G12D mutant assessed as decrease in bcl2 levels at 1 uM after 24 hrs by Western blot analysis. The format is functional, cell-based. The gist of the method: as §1
The next data set addresses CYP2D6 (Homo sapiens, UniProt P10635). In words: Inhibition of CYP2D6 (unknown origin) assessed as activity remaining at 10 uM relative to control. To be noted: read-out: Activity. The format is ADME.
In data set [20] the test system is BaF3. Briefly: Induction of apoptosis in mouse BA/F3 cells expressing NRAS-G12D mutant assessed as increase in cleaved PARP levels at 1 uM after 24 hrs by Western blot analysis. Type of data set: functional, cell-based. In outline: as §1
Data set [21] deals with OCI-AML-3. In words: Cell cycle arrest in human OCI-AML3 cells harboring NRAS Q61L mutant assessed as accumulation at G0/G1 phase at 1 uM after 24 hrs by propidium iodide staining based FACS analysis. The format is functional. The gist of the method:
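OCI-AML3 cells treated 24 h at indicated concentrations, including 1 µM; cell-cycle phase distribution measured by flow cytometry after propidium iodide staining.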

Another data set deals with CYP3A4 (Homo sapiens, UniProt P08684). Briefly: Inhibition of CYP3A4 (unknown origin) assessed as activity remaining at 10 uM relative to control. Type of data set: ADME. To be noted: read-out: Activity.
Sequence of CYP3A4 (P08684 whole entry): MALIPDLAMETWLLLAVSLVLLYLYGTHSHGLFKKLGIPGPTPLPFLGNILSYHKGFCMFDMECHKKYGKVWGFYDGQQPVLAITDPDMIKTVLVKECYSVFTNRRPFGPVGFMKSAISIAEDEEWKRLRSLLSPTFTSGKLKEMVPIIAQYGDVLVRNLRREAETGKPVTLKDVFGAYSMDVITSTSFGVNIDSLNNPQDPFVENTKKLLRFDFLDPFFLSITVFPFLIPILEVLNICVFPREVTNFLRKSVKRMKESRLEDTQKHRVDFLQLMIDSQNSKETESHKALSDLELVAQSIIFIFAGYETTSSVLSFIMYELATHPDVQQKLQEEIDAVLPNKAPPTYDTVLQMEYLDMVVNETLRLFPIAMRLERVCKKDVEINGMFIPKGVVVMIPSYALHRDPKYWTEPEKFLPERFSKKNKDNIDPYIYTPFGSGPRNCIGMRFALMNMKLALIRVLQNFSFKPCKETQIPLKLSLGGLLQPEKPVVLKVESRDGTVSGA

Active and inactive are the calls of the source. No cut-off for these calls is given here. A value given as a limit tells only on which side of the number the result lay.

Sequence of CYP2D6 (P10635 whole entry): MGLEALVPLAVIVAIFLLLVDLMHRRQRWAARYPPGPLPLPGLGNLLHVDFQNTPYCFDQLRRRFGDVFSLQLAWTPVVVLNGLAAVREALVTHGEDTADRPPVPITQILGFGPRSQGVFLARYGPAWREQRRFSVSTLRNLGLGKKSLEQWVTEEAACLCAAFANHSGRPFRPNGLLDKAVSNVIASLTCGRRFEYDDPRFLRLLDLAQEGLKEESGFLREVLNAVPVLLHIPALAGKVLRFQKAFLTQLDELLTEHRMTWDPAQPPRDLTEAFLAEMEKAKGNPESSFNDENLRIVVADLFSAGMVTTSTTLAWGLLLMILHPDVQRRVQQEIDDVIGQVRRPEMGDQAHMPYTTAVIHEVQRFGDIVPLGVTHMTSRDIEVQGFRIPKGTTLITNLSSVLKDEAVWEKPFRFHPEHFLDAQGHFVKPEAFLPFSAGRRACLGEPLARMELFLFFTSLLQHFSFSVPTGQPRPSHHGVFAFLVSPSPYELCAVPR

As usually defined, the IC50 is the concentration needed to halve the response being measured. Higher therefore signals a need for much substance. For orientation: GI50 means the concentration giving 50% growth inhibition. On to `Cc1ccc(Nc2ncc3c(n2)N(C)C(=O)N(c2cc(NC(=O)c4ccc(C)c(C(F)(F)F)c4)ccc2C)C3)cn1`, for which the IC50 was determined as 39 nM in data set [1] and 20 nM against Activated CDC42 kinase 1. In addition, the “growth inhibition (GI)” value in the data set on OCI-AML-3 [2] is “Active”. For the same molecule, the values for the GI50 in the data set filed under Mus musculus and with OCI-AML-3 [4] were 387 nM and 394 nM, respectively. Moreover, the GI50 at 72 h in data set [3] was 19.4 µM; in data set [5], 870 nM.

For `Cc1ccc(Nc2ncc3c(n2)N(C)C(=O)N(c2cc(NC(=O)c4ccc(-n5cccc5)c(C(F)(F)F)c4)ccc2C)C3)cn1`, the “growth inhibition (GI)” value in the data set with OCI-AML-3 [6] is “Active”. Also, the IC50 worked out at 24 nM in data set [1] and 10 nM against Activated CDC42 kinase 1. Besides, the GI50 stood at 69 nM in the data set filed under Mus musculus and 267 nM in the data set with OCI-AML-3 [4]. Besides, the concentration for 50% growth inhibition (GI50) at 72 h in data set [3] is above 25 µM; in data set [5], 317 nM. Moreover, the RatioGI50 in data set [7] came out at 100.

In the case of `Cc1ccc(Nc2ncc3c(n2)N(C)C(=O)N(c2cc(NC(=O)c4cccc(C(F)(F)F)c4)ccc2C)C3)cn1`, the Activity in the data set with OCI-AML-3 [8] was determined as 53.8%. In addition, the “growth inhibition (GI)” value in the data set on OCI-AML-3 [6], in the data set with OCI-AML-3 [16] and in the data set with OCI-AML-3 [17] was “Active” in each case. Moreover, the half-maximal inhibitory concentration (IC50) is 8 nM in [1] and 25 nM at Activated CDC42 kinase 1. Also, in the data set with BaF3 [9], the MSD was 31 days. In addition, the remaining at 0.5 h, 1 µM in data set [10] turned out to be 84.8%; in data set [11], 78.6%; in data set [13], 55.3%; in data set [15] it was 80.5%. The Activity entry in the data set on BaF3 [12], in the data set on BaF3 [14], in the data set on BaF3 [18], with BaF3 [19], in the data set on BaF3 [20] and in the data set with OCI-AML-3 [21] was “Active” throughout. Besides, the results for the GI50 in the data set filed under Mus musculus and with OCI-AML-3 [4] were 81 nM and 219 nM, respectively. Besides, the GI50 at 72 h is 4.38 µM in [3] and 1030 nM in [5]. Besides, the activity at 10 µM at CYP2C9 was 27%; at CYP1A2 it was 93.2%; on CYP2D6, 68.4%; at CYP3A4 it was above 100%.

Values taken from ChEMBL document CHEMBL4196175, “First SAR Study for Overriding NRAS Mutant Driven Acute Myeloid Leukemia” (J Med Chem, 2018).
